These results are taken from ChEMBL document CHEMBL1155359 (Bioorg Med Chem Lett, 2009).

Data set [1] has as its system Cavia porcellus. The data set is described as follows: Cardiovascular toxicity in iv dosed Hartley guinea pig QTc prolongation after 30 mins by ECG. The conditions noted are these: in vivo, 0.5 h. It is filed as organism-based. The procedure, abridged:
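Guinea pig in vivo QTc test; potency is reported as the minimum effective dose (MED) in mg/kg.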

In data set [2] the test system is Cavia porcellus. Nature of the data set: Antihistamine activity in iv dosed Hartley guinea pig assessed as inhibition of histamine-induced bronchoconstriction pretreated before histamine challenge. It is filed as functional. The procedure, abridged:
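Guinea pig in vivo antihistamine test; potency is reported as an ED50 in mg/kg.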

For data set [3], the system named is Cavia porcellus. Nature of the data set: Cardiovascular toxicity in Hartley guinea pig assessed as QTc prolongation at 100 mg/kg, iv after 30 mins by ECG. Details: dose 100 mg/kg, route intravenous; call rule not given here. It is filed as organism-based. The note with it: in vivo, 0.5 h.
In data set [4] the target is hERG (KCNH2) (Homo sapiens, UniProt Q12809). Nature of the data set: (§1) Inhibition of human ERG in L929 cells at 10 uM by whole cell patch-clamp assay. The note with it: human. On the technique in general: The patch-clamp technique gives a direct electrical read-out from membranes.
Sequence of hERG (KCNH2) (Q12809 whole entry): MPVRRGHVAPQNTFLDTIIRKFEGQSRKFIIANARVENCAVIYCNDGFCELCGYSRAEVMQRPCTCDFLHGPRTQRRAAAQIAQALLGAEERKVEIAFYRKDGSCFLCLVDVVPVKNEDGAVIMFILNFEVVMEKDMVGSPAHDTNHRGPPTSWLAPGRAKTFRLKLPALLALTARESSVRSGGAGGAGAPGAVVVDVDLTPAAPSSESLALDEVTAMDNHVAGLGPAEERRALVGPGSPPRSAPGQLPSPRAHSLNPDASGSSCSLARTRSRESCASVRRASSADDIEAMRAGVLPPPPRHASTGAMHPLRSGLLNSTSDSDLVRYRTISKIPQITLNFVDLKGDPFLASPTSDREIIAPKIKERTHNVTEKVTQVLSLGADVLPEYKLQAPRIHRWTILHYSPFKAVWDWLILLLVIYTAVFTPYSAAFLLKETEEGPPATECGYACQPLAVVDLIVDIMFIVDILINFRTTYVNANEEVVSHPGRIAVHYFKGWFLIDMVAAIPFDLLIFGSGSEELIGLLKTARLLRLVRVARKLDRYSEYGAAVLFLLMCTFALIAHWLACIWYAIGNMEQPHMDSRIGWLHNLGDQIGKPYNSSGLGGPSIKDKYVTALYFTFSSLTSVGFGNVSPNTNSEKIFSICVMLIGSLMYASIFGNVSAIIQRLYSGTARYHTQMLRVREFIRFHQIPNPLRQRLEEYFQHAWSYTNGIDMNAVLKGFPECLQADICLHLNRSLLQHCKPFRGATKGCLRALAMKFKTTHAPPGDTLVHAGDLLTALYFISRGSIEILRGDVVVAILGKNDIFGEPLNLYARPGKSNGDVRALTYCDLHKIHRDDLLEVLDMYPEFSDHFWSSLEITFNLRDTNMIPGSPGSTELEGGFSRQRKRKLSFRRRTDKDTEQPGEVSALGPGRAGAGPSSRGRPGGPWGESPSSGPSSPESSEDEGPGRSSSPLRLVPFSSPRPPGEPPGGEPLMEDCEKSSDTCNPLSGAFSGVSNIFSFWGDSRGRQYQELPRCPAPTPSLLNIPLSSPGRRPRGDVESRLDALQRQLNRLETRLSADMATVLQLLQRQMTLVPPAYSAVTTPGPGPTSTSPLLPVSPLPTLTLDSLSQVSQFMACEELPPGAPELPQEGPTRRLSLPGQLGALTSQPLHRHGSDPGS
Data set [5] deals with Histamine H1 receptor (Homo sapiens, UniProt P35367). Nature of the data set: Displacement of [3H]pyrilamine from human recombinant histamine H1 receptor expressed in CHO cell by Betaplate scintillation counting. It is filed as cell-based. (In general: In a radioligand displacement assay an active substance lowers the binding of a labelled ligand.)
Sequence of Histamine H1 receptor (P35367 whole entry): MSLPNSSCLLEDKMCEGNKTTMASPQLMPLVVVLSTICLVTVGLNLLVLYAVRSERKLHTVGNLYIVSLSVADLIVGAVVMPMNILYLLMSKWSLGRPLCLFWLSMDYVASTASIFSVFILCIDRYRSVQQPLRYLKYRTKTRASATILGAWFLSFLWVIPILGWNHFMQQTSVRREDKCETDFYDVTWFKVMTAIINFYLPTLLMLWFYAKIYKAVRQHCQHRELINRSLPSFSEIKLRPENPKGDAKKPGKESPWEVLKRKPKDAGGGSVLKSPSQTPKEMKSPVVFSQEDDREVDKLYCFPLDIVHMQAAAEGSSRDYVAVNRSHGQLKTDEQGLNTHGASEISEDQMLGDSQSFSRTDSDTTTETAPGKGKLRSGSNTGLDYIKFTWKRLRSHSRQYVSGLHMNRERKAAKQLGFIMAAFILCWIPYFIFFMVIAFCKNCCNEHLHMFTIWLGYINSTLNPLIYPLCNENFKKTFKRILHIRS
Data set [6] has as its target T1, Voltage-gated inwardly rectifying potassium channel KCNH2 (Homo sapiens, UniProt Q12809). The data set is described as follows: Inhibition of human ERG in L929 cells by whole cell patch-clamp assay.
The target of data set [7] is T1, Voltage-gated inwardly rectifying potassium channel KCNH2. The description is as §1.
In data set [8] the test system is Cavia porcellus. Nature of the data set: Cardiovascular toxicity in Hartley guinea pig assessed as QTc prolongation at 50 mg/kg, iv after 30 mins by ECG. The conditions noted are these: in vivo, 0.5 h. Details: dose 50 mg/kg, route intravenous. It is filed as organism-based.
The mark [9] stands for this setting: L929 cells expressing human ERG.

By ED50 is commonly meant the dose that gives a 50% effect, or the effect in half of the subjects. The inhibition is the drop in the measured response relative to a control, in per cent. High values mean a strong effect, low ones a weak effect. As usually defined, the Ki is a measure of affinity in units of concentration, obtained from inhibition or displacement. The IC50 is the concentration at which inhibition is half-maximal. A lower IC50 goes with greater potency.

T1 sequence (Q12809 whole entry): as the sequence (Q12809 whole entry) above

On to `CC(C)(C(=O)O)c1ccc(C(O)CCCN2CCC(C(O)(c3ccccc3)c3ccccc3)CC2)cc1` (racemic) [FEXOFENADINE], for which the MED result was “Not Active” in data set [1] and over 100 mg/kg in data set [3]. Besides, the ED50 in data set [2] came to 0.08 mg/kg.
In data set [4] (setting [9]), `Cc1ccc(CCCCC2CCC(C(O)(c3ccccc3)c3ccccc3)CC2)cc1` (stereo not given) came in with an inhibition at 10 µM of 35%. Also, the Ki result in data set [5] (cho) is “Not Active”.
Turning to `Cc1ccc(CCCN2CCC(C(O)(c3ccccc3)c3ccccc3)CC2)cc1`, the Ki in data set [5] (read-out: Ki) worked out at 0.155 µM.
As to `CC(C)(C)c1ccc(C(O)CCCN2CCC(C(O)(c3ccccc3)c3ccccc3)CC2)cc1` (racemic) [TERFENADINE], in data set [1], the MED was determined as 0.03 mg/kg. Also, the ED50 in data set [2] was 0.8 mg/kg.
For the compound `OC(c1ccccc1)(c1ccccc1)C1CCNCC1` [AZACYCLONOL], the Ki in data set [5] (read-out: Ki) was determined as 0.659 µM.
Consider `CC1CCC(CCCCN2CCC(C(O)(c3ccccc3)c3ccccc3)CC2)CC1` (stereo not given), for which, in data set [4] (setting [9]), at 10 µM the inhibition was 85%. Further, in data set [5] (read-out: Ki), the Ki was 0.061 µM.
Taken in the same sequence, the figures for `Cc1ccc(CCCCN2CCCCC2)cc1` were 71% and 3.2 µM.
Taken in the same sequence, the figures for `Cc1ccc(CCCCN2CCC(C(O)c3ccccc3)CC2)cc1` (stereo not given) were 97% and 0.121 µM.
Taken in the same sequence, the figures for `Cc1ccc(CN2CCC(C(O)(c3ccccc3)c3ccccc3)CC2)cc1` were 100% and 0.016 µM.
As to `Cc1ccc(CCCC(=O)N2CCC(C(O)(c3ccccc3)c3ccccc3)CC2)cc1`, the inhibition at 10 µM in data set [4] (setting [9]) worked out at 11%. Further, in data set [5] (cho), the Ki entry is “Not Active”.
Turning to `O=C(O)c1ccc(CCCCN2CCC(C(O)(c3ccccc3)c3ccccc3)CC2)cc1`, the IC50 in data set [6] and in data set [7] was 11 µM each time. The same compound came in with an inhibition at 10 µM in data set [4] (l929) of 56%. The MED result in data set [1] is “Not Active”; in data set [8] it was over 50 mg/kg. Moreover, in data set [2], the ED50 was determined as 0.1 mg/kg. Besides, the Ki in data set [5] (read-out: Ki) stood at 0.203 µM.
In data set [4] (setting [9]), `COC(=O)c1ccc(CCCCN2CCC(C(O)(c3ccccc3)c3ccccc3)CC2)cc1` displayed an inhibition at 10 µM of 100%. Further, in data set [5] (read-out: Ki), the Ki turned out to be 0.02 µM.
Taken in the same sequence, the figures for `Cc1ccc(CCN2CCC(C(O)(c3ccccc3)c3ccccc3)CC2)cc1` were 100% and 0.064 µM.
Turning to `Cc1ccc(CCCCN2CCC(C(O)(c3ccccc3)c3ccccc3)CC2)cc1`, the MED in data set [1] was determined as 0.1 mg/kg. Besides, the ED50 in data set [2] is 0.9 mg/kg. Also, the Ki in data set [5] (read-out: Ki) amounted to 0.039 µM.
`Cc1ccc(CCCCN2CCC(CO)CC2)cc1`: testing at 10 µM in data set [4] (setting [9]) gave an inhibition of 54%. In addition, the Ki entry in data set [5] (cho) is given as “Not Active”.
